Hits are enriched below; roughly 3.7% of the tested compounds scored in any of these assays.
KCNK3 block: human KCNK3 channel inhibition, primary screen; O14649; CHO-KCNK3 thallium flux, FluxOR fluorescence; active compounds read low; B-score at 10 µM; hit rate 0.84% among 340,000;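 active = B-score under library mean minus 4 SD, starting fluorescence ratio at most library mean plus 5 SD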;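 also: more negative B-score means stronger inhibition of thallium flux through KCNK3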
Target sequence (O14649 whole entry, looked up): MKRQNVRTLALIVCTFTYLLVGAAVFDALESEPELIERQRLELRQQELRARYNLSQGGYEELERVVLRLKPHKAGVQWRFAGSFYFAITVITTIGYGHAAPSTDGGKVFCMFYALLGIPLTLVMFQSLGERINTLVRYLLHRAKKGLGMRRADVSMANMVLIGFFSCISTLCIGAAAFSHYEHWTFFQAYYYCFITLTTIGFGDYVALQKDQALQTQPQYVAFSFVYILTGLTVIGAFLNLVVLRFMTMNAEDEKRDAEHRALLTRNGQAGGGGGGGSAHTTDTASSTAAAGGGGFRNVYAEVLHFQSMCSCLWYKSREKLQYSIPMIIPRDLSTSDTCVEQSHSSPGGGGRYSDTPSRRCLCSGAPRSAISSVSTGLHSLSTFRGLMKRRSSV
KCNK9 inh: inhibitors of human KCNK9 two-pore domain potassium channel; Q9NPC2; HEK293 KCNK9, FluxOR thallium flux fluorescence; active compounds read low; B-score at 10 µM; hit rate 1.2% among 310,000; AID 488922;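 active = ratio B-score over 3 SD below the library mean, with starting fluorescence within 5 SD of its mean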;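 also: negative B-score means less thallium flux so channel inhibition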
Kir21 block: inhibitors of mouse Kir2.1 inward-rectifier potassium channel. P35561. HEK293-Kir2.1, FluxOR thallium flux fluorescence; active compounds read low. B-score at 10 µM. hit rate 0.85% among 310,000. AID 1672;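 active = fluorescence ratio B-score at or below minus 3 SD of library scores, with starting-brightness B-score within 2 SD, cut at about -4.2 in these data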;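 also: channel flux triggered by added potassium and thallium sulfate stimulus; B-score of peak minus minimum fluorescence over baseline after thallium stimulus; more negative B-score means stronger Kir2.1 block with less thallium influx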
Target sequence (P35561 whole entry, looked up): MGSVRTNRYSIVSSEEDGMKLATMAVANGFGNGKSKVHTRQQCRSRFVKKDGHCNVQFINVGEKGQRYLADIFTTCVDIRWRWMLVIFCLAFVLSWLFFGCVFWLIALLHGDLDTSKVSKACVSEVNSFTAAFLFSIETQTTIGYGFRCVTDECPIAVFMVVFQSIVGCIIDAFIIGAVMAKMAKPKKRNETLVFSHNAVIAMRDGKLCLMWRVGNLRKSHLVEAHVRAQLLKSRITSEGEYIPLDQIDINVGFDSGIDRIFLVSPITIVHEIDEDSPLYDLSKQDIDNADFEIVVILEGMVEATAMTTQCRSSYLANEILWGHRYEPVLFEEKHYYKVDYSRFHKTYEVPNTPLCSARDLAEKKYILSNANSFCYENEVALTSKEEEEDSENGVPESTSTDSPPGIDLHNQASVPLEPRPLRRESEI
hERG rescue: compounds protecting human hERG from proarrhythmic drug block; Q12809; CHO-hERG, FluxOR thallium flux, dofetilide IC70 present; activation (rescue from dofetilide block), less the hit threshold, % at 10 µM; hit rate 0.51% among 310,000; AID 1511;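 active = activation above the mean of controls blocked by dofetilide plus 5 SD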;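 also: thallium influx through hERG after potassium depolarization seen as dye fluorescence rise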
KCNQ1 inh: human KCNQ1 channel inhibition | P51787 | CHO-K1 KCNQ1, FluxOR thallium flux fluorescence; active compounds read high | B-score at 10 µM | hit rate 1.3% among 310,000;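 active = compounds whose thallium flux B-score, printed positive for inhibition, exceeds three library SD while starting fluorescence stays within three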;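 also: channel opened by potassium depolarization with thallium stimulus after 20 min compound exposure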
KCNQ1 pot: potentiates or activates the human KCNQ1 potassium channel; CHO-K1 KCNQ1, thallium flux FluxOR fluorescence; active compounds read high; hit rate 0.35% among 310,000; AID 2648; B-score at 10 µM; P51787;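 active = fluorescence ratio B-score, a plate-corrected score, at least three library SD, with initial intensity B-score within 5 SD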
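Material: CHO-K1 cells stably expressing KCNQ1. Medium: assay buffer for compound exposure, DMSO matched across wells. Reagent: K+/Tl+ depolarizing stimulus. Compound dosing: single-concentration screen. Times: 37 °C overnight plating, 90-min dark dye load, 20-min compound pretreatment. Technique: FluxOR Tl+ flux fluorescence.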
KCNQ1 inh valid: reconfirmed blocker of the human KCNQ1 potassium channel; shares compounds with KCNQ1 inh; KCNQ1 cell line, FluxOR thallium flux fluorescence; inhibition, % at 10 µM; hit rate 93% among 1,600;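 active = primary screen active, with duplicate mean exceeding buffer control mean plus 3 SD of buffer wells, cut at about 28% in these data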;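 also: 0% = buffer control ratio and 100% = XE991 inhibitor control ratio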
CHO Tl flux: counter-screen for KCNQ1 inhibitors: effect in parental CHO cells; shares compounds with KCNQ1 inh; parental CHO-K1, FluxOR thallium flux fluorescence ratio; active compounds read low; zero means no signal rise above baseline; fluorescence ratio (Tl flux) at 10 µM; hit rate 21% among 1,600; AID 588366;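 active = mean of duplicate thallium-flux fluorescence ratios in parental host cells more than 5 SD below the buffer control mean, cut at about 0.38 in these data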;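 also: ratio is peak minus minimum fluorescence divided by baseline fluorescence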
KCNQ1 ephys val: blocks human KCNQ1 current in automated patch clamp; shares compounds with KCNQ1 inh; KCNQ1-CHO cells; calls only at 10 µM; hit rate 20% among 490;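 active = KCNQ1 current drop exceeding 3 SD of negative control wells, seen in both duplicate runs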;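 also: steady state current during a 2 s step from -80 to +40 mV; negative values mean current inhibition and positive values mean potentiation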
KCNQ2 inh: rat KCNQ2 inhibition in KCNQ1 inhibitor specificity screen; shares compounds with KCNQ1 inh; KCNQ2 cells, FluxOR thallium flux fluorescence; inhibition, % at 10 µM; hit rate 71% among 1,600;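 active = mean percent inhibition of the KCNQ2 thallium signal more than 5 SD above the buffer-only control wells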;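 also: KCNQ2 expressed in CHO cells; 0% = buffer control wells and 100% = XE-991 inhibitor control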
KCNQ1 KCNE1 spec: selectivity of KCNQ1 inhibitors: inhibition of human KCNQ1/KCNE1 channel | hit rate 77% among 1,600 | KCNQ1/KCNE1 cells, FluxOR thallium flux fluorescence | AID 652147 | inhibition, % at 10 µM | shares compounds with KCNQ1 inh;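 active = mean percent inhibition of duplicate wells above the buffer-only control mean plus 3 SD of those controls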;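 also: 0% = buffer only wells and 100% = XE-991 inhibitor control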
KCNK9 block conf: human KCNK9 inhibitor confirmation; inhibition, % at 10 µM; shares compounds with KCNK9 inh; HEK293 KCNK9 cells, FluxOR thallium flux fluorescence; hit rate 43% among 4,900;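 active = thallium signal inhibited by more than 5 SD of the compound-free buffer control wells, on both duplicate plates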;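 also: 0% = assay buffer control wells without compound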
Kir21 sel: selectivity of KCNK9 modulators against mouse Kir2.1. Kir2.1 cells, FluxOR thallium flux fluorescence. AID 492993. hit rate 4% among 4,900. inhibition, % at 10 µM. shares compounds with KCNK9 inh;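 active = thallium signal drop more than 5 SD beyond the mean of the no-compound control wells, seen in both duplicate plates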;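 also: signal is fluorescence rise after thallium addition divided by baseline fluorescence; plate controls were assay buffer only for no effect and full block by chlorpromazine control for full effect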
HEK293 Tl ctr: second counter-screen for KCNK9 modulators: effect in non-induced cells | shares compounds with KCNK9 inh | non-induced KCNK9-HEK293, FluxOR thallium flux | inhibition, % at 10 µM | hit rate 40% among 4,900 | AID 492997;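 active = thallium signal drop beyond 5 SD of the untreated control mean, on both duplicate plates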;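 also: plate controls were buffer only IC0 wells for no effect and SID17386958 at its maximal inhibitory level for full effect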
KCNK3 confirm: confirmation of human KCNK3 two-pore domain potassium channel inhibitors; shares compounds with KCNK3 block; CHO-KCNK3 thallium flux, FluxOR fluorescence; 0% buffer, 100% carvedilol maximal block; ratio percent of control, % at 10 µM; hit rate 99% among 2,400; AID 651638;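 active = ratio percent of control, averaged over triplicates, above buffer control mean plus 5 SD, cut at about 64% in these data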;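 also: ratio is the fluorescence rise from min to max over baseline after thallium stimulus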
KCNK3 uninduced: counter-screen for KCNK3 inhibitors: effect in non-induced cells; thallium flux ratio (lower = more inhibition) at 10 µM; non-induced KCNK3 parental cells, FluxOR thallium flux; active compounds read low; AID 651747; shares compounds with KCNK3 block; hit rate 40% among 2,400;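 active = thallium flux ratio, averaged over three wells, more than 5 SD below the buffer control mean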;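 also: host cells are CHO cells without KCNK3 induction; ratio is peak minus trough fluorescence over baseline then normalized to buffer controls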
Active calls of the source: *; i = inactive; · = no result shown; + = active, no number.

SMILES	KCNK3 block	KCNK9 inh	Kir21 block	hERG rescue	KCNQ1 inh	KCNQ1 pot	KCNQ1 inh valid	CHO Tl flux	KCNQ1 ephys val	KCNQ2 inh	KCNQ1 KCNE1 spec	KCNK3 confirm	KCNK3 uninduced	others
Cc1ccc(CN2C(=O)C(Cc3ccccc3)Nc3ncnc(N4CCN(c5ccccc5)CC4)c32)cc1 (stereo unspecified)	i	i	0.12	-14	i	i	·	·	·	·	·	·	·
CCn1c(SCC(=O)NC2CC2)nnc1-c1ccc(OC)cc1	i	i	-0.58	-6	i	i	·	·	·	·	·	·	·
Cc1sc2ncnc(N3CCC(C(=O)Nc4cc(Cl)ccc4Cl)CC3)c2c1C	-10*	i	0.15	-15	11*	i	71*	0.46	·	123%*	99%*	127*	0.13*
Cc1ccc(CN2CCSc3ccc(C(=O)NCCCN4CCOCC4)cc32)cc1	i	i	-3.5	-17	i	i	·	·	·	·	·	·	·
CCOC(=O)C1(Cc2ccccc2)CCN(Cc2cccc3nccnc23)CC1	i	i	-1.5	0	i	i	·	·	·	·	·	·	·	KCNK9 block conf=i;Kir21 sel=i;HEK293 Tl ctr=i
Cc1cccc(CC(=O)NCCS(=O)(=O)N2CCN(c3cccc(Cl)c3)CC2)c1	i	i	0	-10	i	i	·	·	·	·	·	·	·
CCN(c1ccccc1)c1nc(C#N)nc(N(CC)c2ccccc2)n1	-11*	i	-2.1	-10	7*	i	106*	0.37*	·	112%*	80%*	102*	i	KCNK9 block conf=i;Kir21 sel=i;HEK293 Tl ctr=i
CC1C(=O)N(Cc2ccccc2F)c2ccccc2N1C(=O)c1c(F)cccc1F (stereo unspecified)	-9*	-7.7*	0.01	-19	15*	i	58*	0.44	·	78%*	50%*	87*	i
Cc1cccc2sc(NC(=O)C3c4ccccc4Oc4ccccc43)nc12	-10*	-10*	-0.49	-13	13*	i	112*	0.45	i	76%*	144%*	130*	0.15*	KCNK9 block conf=44%*;Kir21 sel=i;HEK293 Tl ctr=40%*
Cc1onc(-c2ccccc2)c1C(=O)OCCOc1cccc(Cl)c1	-14*	i	0.13	-9	7*	i	86*	0.42	·	86%*	150%*	90*	i
O=C(OCc1ccccn1)c1ccc(COc2ccc3ccccc3c2)o1	-10*	-7*	0.05	-31	8*	i	148*	0.35*	·	121%*	+	122*	0.15*
CCCc1nnc(SCC(=O)NC2CC2)n1C	i	i	-1	-6	i	i	·	·	·	·	·	·	·
CCC(C(=O)Nc1cccc(C(F)(F)F)c1)c1ccccc1 (stereo unspecified)	-9.4*	-10*	0.18	-12	11*	i	104*	0.4	+	72%*	116%*	128*	0.13*	KCNK9 block conf=64%*;Kir21 sel=i;HEK293 Tl ctr=44%*
O=[N+]([O-])c1ccc(SCc2ccco2)cc1N1CCOCC1	i	i	-2.8	0	i	i	·	·	·	·	·	·	·	KCNK9 block conf=i;Kir21 sel=i;HEK293 Tl ctr=i
Cc1ccc2c(c1)c(/C=C/c1cc[n+](C)cc1)c(C)n2C	i	i	-19	-42	i	i	·	·	·	·	·	·	·
Cc1cc(C)cc(NC(=O)CN2CCc3cc4c(cc3C2C)OCCCO4)c1 (stereo unspecified)	i	i	0.02	-8	i	i	·	·	·	·	·	·	·	KCNK9 block conf=i;Kir21 sel=i;HEK293 Tl ctr=i
O=C(CCCOc1ccc(Cl)cc1Cl)N1CCCc2ccccc21	-11*	i	-1.8	-11	8*	i	112*	0.41	i	92%*	167%*	122*	0.14*	KCNK9 block conf=i;Kir21 sel=i;HEK293 Tl ctr=33%*
CCc1nc(N2CCN(Cc3ccc4c(c3)OCO4)CC2)c2oc3ccccc3c2n1	-9*	i	-0.69	-17	9*	i	128*	0.41	i	105%*	179%*	109*	0.14*
Cc1nc2ccccc2c2c1CC(C(C)(Cl)Br)O2 (stereo unspecified)	-9.6*	i	-0.94	-26	6*	i	106*	0.48	+	80%*	i	127*	i
CCN1C(=O)[C@@H]2[C@@H](c3ccc(-c4ccc(C(C)=O)cc4)cc3)N3CCCC[C@@]3(C(=O)OC)[C@@H]2C1=O	i	i	0.79	-10	i	i	·	·	·	·	·	·	·
O=C(CCN1CCCC1)Nc1ccc(Br)cc1	i	i	1.4	-6	i	i	·	·	·	·	·	·	·
COC(=O)c1sc(-c2ccccc2)cc1NC(=O)C1CC1	i	i	-0.13	-2	i	i	·	·	·	·	·	·	·
CC(C)(CN1CCN(C(c2ccccc2)c2ccccc2)CC1)NS(=O)(=O)c1ccccc1	i	-9.6*	-0.16	-2	6*	i	106*	0.44	i	i	116%*	103*	0.16*	KCNK9 block conf=40%*;Kir21 sel=i;HEK293 Tl ctr=47%*
O=C(/C=C/c1ccco1)NC(=S)Nc1cccc(-c2nc3ccccc3s2)c1	i	i	-0.39	-11	i	i	·	·	·	·	·	·	·	KCNK9 block conf=i;Kir21 sel=i;HEK293 Tl ctr=i
COc1ccc(-n2cc(-c3ccccc3)c3c(N4CC(C)OC(C)C4)ncnc32)cc1 (stereo unspecified)	-11*	i	-1.3	-35	12*	i	121*	0.41	i	142%*	170%*	114*	0.13*

Assay outcomes (PubChem)
